One may read the IC50 as the concentration at which inhibition is half-maximal. Low values mean greater potency in that assay, high ones weaker potency in that assay. What is called ΔTm is the change in melting temperature against a reference sample. What is called LD50 is the dose at which mortality reaches 50%.

Active and inactive are the calls of the source. The rule behind the calls is not given here. Peptide text beside a SMILES is read from it. * marks the point of attachment. OBn = c1ccc(CO*)cc1 Where only a bound is given, the exact number is not on record here.

Results on one molecule are retold here after ChEMBL document CHEMBL1806449, “A class of Trp-Trp-AA-OBzl: Synthesis, in vitro anti-proliferation/in vivo anti-tumor evaluation, intercalation-mechanism investigation and 3D QSAR analysis” (Eur J Med Chem, 2011).

The test system of data set [1] is Nucleic Acid. Description: Binding affinity to calf thymus DNA assessed as increase in DNA viscosity at compound to DNA ratio of 0.36. The class given is nucleic-acid assay. The conditions noted are these: Bos taurus. An outline of the steps:
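Relative viscosity of CT DNA solutions measured at compound/CT DNA ratios 0–0.36.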

Data set [2] relates to Mus musculus. The experiment in a line: Acute toxicity in ICR mouse assessed as mortality at 500 mg/kg, ip administered qd for 7 days. As to conditions: in vivo, 168 h. It counts as organism-based. Also on record: dose 500 mg/kg, route intraperitoneal.
Data set [3] concerns Mus musculus. The experiment in a line: Acute toxicity in ICR mouse assessed as tetanus at 500 mg/kg, ip administered qd for 7 days. It counts as organism-based. Also on record: dose 500 mg/kg, route intraperitoneal. The conditions noted are these: in vivo, 168 h.
Data set [4] concerns CCRF S-180. Description: Antitumor activity against mouse S180 cells xenografted in ICR mouse assessed as tumor growth inhibition at 8.9 umol/kg, ip administered 1 day after tumor inoculation qd for 7 days. The conditions noted are these: CCRF S-180, ip, read-out: GI. It counts as functional. An outline of the steps: (§1)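 Male ICR mice 10–12 weeks; S180 from ascites serially transplanted weekly; 1×10^7 viable cells in 0.2 ml NS implanted s.c. at right oxter; 24 h later randomized (10 per group); daily i.p. 8.9, 0.89 or 0.089 µmol/kg/day in 0.2 ml NS, 7 days; NS and cytarabine controls; sacrificed 24 h after last dose; inhibition % = [1−(Tw/Cw)]×100.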

In data set [5] the test system is Nucleic Acid. The experiment in a line: Binding affinity to double strand calf thymus DNA assessed as melting temperature. The class given is nucleic-acid assay. The conditions noted are these: Bos taurus. An outline of the steps: (§2)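 CT DNA in PBS pH 7.4, alone or with compound; temperature raised 1 °C/min with absorbance at 279 nm; Tm taken as temperature giving 50% absorbance increase.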

The test system of data set [6] is Mus musculus. The experiment in a line: Acute toxicity in ICR mouse assessed as jumping at 500 mg/kg, ip administered qd for 7 days. It counts as organism-based. As to conditions: in vivo, 168 h. Also on record: dose 500 mg/kg, route intraperitoneal.
Data set [7] has as its system CCRF S-180. The experiment in a line: Antitumor activity against mouse S180 cells xenografted in ICR mouse assessed as tumor growth inhibition at 0.089 umol/kg, ip qd administered 1 day after tumor inoculation for 7 days. It counts as functional. As to conditions: CCRF S-180, ip, read-out: GI. The procedure, abridged: as §1
Another data set relates to HepG2. The experiment in a line: Antiproliferative activity against human HepG2 cells after 48 hrs by MTT assay. The class given is functional, cell-based. The conditions noted are these: HepG2, 48 h. A general note: Tetrazolium assays rely on reduction of a dye to a coloured formazan, in cell work by metabolically active cells.
In data set [8] the test system is Mus musculus. Description: Toxicity in ICR mouse xenografted with mouse S180 cells assessed as increase in body weight at 8.9 umol/kg. It counts as organism-based, CCRF S-180. As to conditions: in vivo. The procedure, abridged:
(§3)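 S180-bearing male ICR mice (10–12 weeks; 1×10^7 cells s.c. right oxter; 12 per group), daily i.p. 8.9 µmol/kg for seven days starting 24 h after implantation; NS, cytarabine and doxorubicin controls; liver, brain, kidney weights, spleen index and body-weight gain recorded.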

In data set [9] the test system is Nucleic Acid. Description: Binding affinity to double stranded calf thymus DNA assessed as change in melting temperature per minute. It counts as nucleic-acid assay. The conditions noted are these: Bos taurus. The procedure, abridged:
as §2

Data set [10] concerns Mus musculus. Description: Acute toxicity in ICR mouse assessed as supination at 500 mg/kg, ip administered qd for 7 days. The class given is organism-based. Details: dose 500 mg/kg, route intraperitoneal. The conditions noted are these: in vivo, 168 h.
In data set [11] the test system is Mus musculus. Description: Acute toxicity in ICR mouse assessed as twitch at 500 mg/kg, ip administered qd for 7 days. It counts as organism-based. Also on record: dose 500 mg/kg, route intraperitoneal. As to conditions: in vivo, 168 h.
For data set [12], the system named is Mus musculus. The experiment in a line: Acute toxicity in ICR mouse assessed as apparent changes in any organ at 500 mg/kg, ip administered qd for 7 days. The class given is organism-based. Also on record: dose 500 mg/kg, route intraperitoneal. As to conditions: in vivo, 168 h.
Data set [13] concerns Mus musculus. The experiment in a line: Acute toxicity in ICR mouse assessed as tremors at 500 mg/kg, ip administered qd for 7 days. Also on record: dose 500 mg/kg, route intraperitoneal. The class given is organism-based. The conditions noted are these: in vivo, 168 h.
For data set [14], the system named is Mus musculus. Description: Toxicity in ICR mouse xenografted with mouse S180 cells assessed as increase in spleen index at 8.9 umol/kg. It counts as organism-based, CCRF S-180. As to conditions: in vivo. An outline of the steps: as §3
Data set [15] deals with CCRF S-180. The experiment in a line: Antiproliferative activity against mouse S180 cells after 48 hrs by MTT assay. The conditions noted are these: CCRF S-180, 48 h. The class given is functional, cell-based.
Data set [16] in a line: Acute toxicity in ip dosed ICR mouse assessed as lethal dose. As to conditions: in vivo. The class given is organism-based. The procedure, abridged:
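Male ICR mice, 24 weeks old, got a single i.p. injection of 500 mg/kg in 0.2 ml NS (normal saline). They were watched for 7 days for neurotoxic behaviour (tremor, twitch, jumping, tetanus, supination) and for death.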

Another data set deals with B16. The experiment in a line: Antiproliferative activity against mouse B16 cells after 48 hrs by MTT assay. The class given is functional, cell-based. The conditions noted are these: B16, 48 h.
Data set [17] deals with Mus musculus. The experiment in a line: Toxicity in ICR mouse xenografted with mouse S180 cells assessed as effect on kidney weight at 8.9 umol/kg. The class given is organism-based, CCRF S-180. The conditions noted are these: in vivo. An outline of the steps: as §3
Data set [18] relates to Mus musculus. The experiment in a line: Toxicity in ICR mouse xenografted with mouse S180 cells assessed as effect on liver weight at 8.9 umol/kg. As to conditions: in vivo. It counts as organism-based, CCRF S-180. The procedure, abridged:
as §3

The subject of a further data set is H22. The experiment in a line: Antiproliferative activity against mouse H22 cells after 48 hrs by MTT assay. It counts as functional, cell-based. As to conditions: H22, 48 h.
In the next data set the test system is K562. The experiment in a line: Antiproliferative activity against human K562 cells after 48 hrs by MTT assay. It counts as functional, cell-based. As to conditions: K562, 48 h.
In data set [19] the test system is Mus musculus. Description: Toxicity in ICR mouse xenografted with mouse S180 cells assessed as effect on brain weight at 8.9 umol/kg. It counts as organism-based, CCRF S-180. As to conditions: in vivo. An outline of the steps:
as §3

For data set [20], the system named is CCRF S-180. The experiment in a line: Antitumor activity against mouse S180 cells xenografted in ICR mouse assessed as tumor growth inhibition at 0.89 umol/kg, ip administered 1 day after tumor inoculation qd for 7 days. As to conditions: CCRF S-180, ip, read-out: GI. It counts as functional. An outline of the steps: as §1

Turning to `CC(C)[C@H](NC(=O)[C@H](Cc1c[nH]c2ccccc12)NC(=O)[C@@H](N)Cc1c[nH]c2ccccc12)C(=O)OCc1ccccc1` (H-Trp-Trp-Val-OBn), in the data set with Nucleic Acid [1], the outcome was Active. The Activity result in the data set with Mus musculus [2] was “Non-toxic”; in the data set with Mus musculus [3] it was “Non-toxic”; in the data set on Mus musculus [6] it was “Non-toxic”; with Mus musculus [8] it was 9.97 g; in the data set with Mus musculus [10], “Non-toxic”; with Mus musculus [11], “Non-toxic”. The Activity entry in the data set on Mus musculus [12] is recorded as “Non-toxic”; in the data set with Mus musculus [13], “Non-toxic”; in the data set on Mus musculus [14], 7.97; in the data set with Mus musculus [17] it was 0.15 g; with Mus musculus [18], 1.89 g; in the data set with Mus musculus [19] it was 0.27 g. Also, the inhibition in vivo at 8.9 µmol/kg with CCRF S-180 [4] was 79.5%. Besides, in the data set with Nucleic Acid [5], the Tm came out at 22 °C. Moreover, in the data set on CCRF S-180 [7], the inhibition in vivo at 0.089 µmol/kg is 41.7%. Further, the IC50 in the data set with HepG2 worked out at 9.49 µM; in the data set on CCRF S-180 [15], 8.14 µM; in the data set on B16, 11.2 µM; in the data set on H22 it was 9.97 µM; with K562, 8.27 µM. In the data set with Nucleic Acid [9], the ΔTm stood at 1 °C. The LD50 in data set [16] was greater than 500 mg/kg. Besides, the inhibition in vivo at 0.89 µmol/kg with CCRF S-180 [20] was 70.2%.
